Source: publication PMC6347715 (Proceedings of the National Academy of Sciences of the …, 2019)
≈ marks a conversion by molar mass, not a printed value.

Legend:
[1] = system: CYP1A, CYP2C9, CYP2C19, CYP2D6, CYP3A; test: Time-dependent inhibition of five major human CYP450 isoforms; format: in vitro ADME
[2] = system: Wolbachia pipientis (wAlbB) in C6/36 cells; test: Anti-Wolbachia cell-based assay; conditions: C6/36, read-out: EC50 anti-Wolbachia, cell assay
[3] = system: L. sigmodontis; test: L. sigmodontis gerbil model: parasitology readout; format: in vivo, Litomosoides sigmodontis
In short: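 Gerbils were infected with L. sigmodontis via mites and given oral treatment from 13 wk post infection. Starting at 12 wk post infection, 10 µL of saphenous-vein blood was taken every two weeks and diluted in 300 µL Hinkelmann solution. Samples were centrifuged at 400 × g for 5 min, and the pellet was resuspended in 1 mL. Total mf were counted microscopically in a Sedgewick Rafter chamber, with follow-up to 18 wk after treatment start.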

[4] = target: P-gp (Homo sapiens, UniProt P08183); test: P-gp-mediated efflux; format: in vitro ADME; conditions: not told
Sequence of P-gp (P08183 whole entry): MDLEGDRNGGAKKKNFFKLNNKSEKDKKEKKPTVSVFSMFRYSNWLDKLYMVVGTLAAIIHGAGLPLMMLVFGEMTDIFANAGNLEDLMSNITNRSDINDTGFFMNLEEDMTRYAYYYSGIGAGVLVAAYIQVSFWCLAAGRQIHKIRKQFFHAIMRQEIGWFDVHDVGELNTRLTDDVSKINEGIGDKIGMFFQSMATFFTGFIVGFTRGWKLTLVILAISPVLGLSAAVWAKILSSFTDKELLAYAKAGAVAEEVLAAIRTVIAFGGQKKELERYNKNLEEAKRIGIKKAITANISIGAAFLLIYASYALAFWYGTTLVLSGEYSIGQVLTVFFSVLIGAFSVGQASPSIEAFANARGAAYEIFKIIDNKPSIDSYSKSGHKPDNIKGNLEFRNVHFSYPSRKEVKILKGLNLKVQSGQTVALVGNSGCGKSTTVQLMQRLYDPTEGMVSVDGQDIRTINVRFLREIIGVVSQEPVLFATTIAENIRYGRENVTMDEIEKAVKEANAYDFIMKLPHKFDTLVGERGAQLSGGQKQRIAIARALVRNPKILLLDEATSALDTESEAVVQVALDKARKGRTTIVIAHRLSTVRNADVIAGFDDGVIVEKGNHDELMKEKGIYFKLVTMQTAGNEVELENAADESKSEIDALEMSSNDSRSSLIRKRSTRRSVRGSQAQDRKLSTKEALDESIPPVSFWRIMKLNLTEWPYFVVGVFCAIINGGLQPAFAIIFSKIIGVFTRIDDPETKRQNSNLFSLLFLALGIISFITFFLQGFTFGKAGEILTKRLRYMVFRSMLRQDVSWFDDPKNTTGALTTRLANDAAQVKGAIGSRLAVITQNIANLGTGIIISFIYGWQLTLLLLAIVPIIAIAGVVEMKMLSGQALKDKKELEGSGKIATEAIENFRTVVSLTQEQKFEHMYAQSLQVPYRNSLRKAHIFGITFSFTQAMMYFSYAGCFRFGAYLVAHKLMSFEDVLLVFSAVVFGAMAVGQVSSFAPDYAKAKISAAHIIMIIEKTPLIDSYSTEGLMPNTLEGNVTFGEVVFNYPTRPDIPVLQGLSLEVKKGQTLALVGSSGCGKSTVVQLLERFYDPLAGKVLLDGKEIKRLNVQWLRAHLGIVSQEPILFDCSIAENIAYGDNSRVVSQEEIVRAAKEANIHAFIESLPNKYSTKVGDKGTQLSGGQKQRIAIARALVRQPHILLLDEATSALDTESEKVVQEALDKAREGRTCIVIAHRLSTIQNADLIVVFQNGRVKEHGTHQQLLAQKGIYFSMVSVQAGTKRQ

[5] = Ames test
[6] = Solubility in fasted state-simulated intestinal fluid; format: physicochemical
[7] = system: CYP3A4; test: CYP3A4 induction; format: in vitro ADME; conditions: human
[8] = system: Wolbachia within B. malayi mf; test: B. malayi microfilaria time-kill assay; format: cell-based, Brugia malayi; conditions: drug concentration 10 times EC50; exposures 1, 2, 6 d
In short: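 This is a time-kill variant of the 6-d B. malayi mf assay: 8,000 mf per well in supplemented RPMI at 37 °C, 5% CO2. Drug was removed by a wash step on the indicated exposure day. Wolbachia was then quantified by wsp/gst qPCR, with five replicates per time point per treatment. Results come from one experiment.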

[9] = pKa; format: physicochemical
[10] = Aqueous solubility in pH 7.4 PBS buffer; format: physicochemical
[11] = system: Wolbachia in female adult L. sigmodontis; test: L. sigmodontis gerbil model: Wolbachia load; format: in vivo, Litomosoides sigmodontis; conditions: 18 wk post treatment
In short: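 Female gerbils aged 6–8 wk were infected by exposure to Ornithonyssus bacoti mites carrying L. sigmodontis L3. Treatment started 13 wk after infection, with animals randomised into groups of n = 5–9. Test compound in PEG300/propylene glycol/water (55/25/20) was given by oral gavage at 2.5 mL/kg. At necropsy 18 wk after treatment start, worms were recovered from the serous cavities. Wolbachia was measured by ftsZ qPCR in 5–20 individual female worms. Groups were compared with untreated controls by Kruskal–Wallis with Dunn's test.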

[12] = target: CYP2C9 (Homo sapiens, UniProt P11712); test: CYP2C9 inhibition; format: in vitro ADME
Sequence of CYP2C9 (P11712 whole entry): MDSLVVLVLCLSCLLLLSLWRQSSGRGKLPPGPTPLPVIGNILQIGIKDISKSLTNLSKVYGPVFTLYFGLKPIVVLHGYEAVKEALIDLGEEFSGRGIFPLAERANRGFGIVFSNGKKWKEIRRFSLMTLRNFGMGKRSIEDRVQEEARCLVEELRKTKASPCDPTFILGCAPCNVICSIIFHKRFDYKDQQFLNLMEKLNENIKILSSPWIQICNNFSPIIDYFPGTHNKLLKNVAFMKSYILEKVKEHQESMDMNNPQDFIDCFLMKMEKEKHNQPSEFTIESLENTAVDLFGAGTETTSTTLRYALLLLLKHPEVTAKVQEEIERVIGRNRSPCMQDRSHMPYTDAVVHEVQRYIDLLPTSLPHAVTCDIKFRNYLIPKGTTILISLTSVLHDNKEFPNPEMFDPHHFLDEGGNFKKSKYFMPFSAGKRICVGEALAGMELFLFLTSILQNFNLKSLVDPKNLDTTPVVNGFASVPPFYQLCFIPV

[13] = system: Wolbachia within female B. malayi adult parasites; test: Adult B. malayi SCID mouse model: Wolbachia load; format: in vivo, Brugia malayi; conditions: 100 mg/kg, 7 d orally
[14] = Mouse PK in BALB/c mice; conditions: in vivo
[15] = system: B. malayi; test: Adult B. malayi SCID mouse model: parasitology readout; format: in vivo, Brugia malayi; conditions: over the 6 wk of observation post treatment
[16] = Permeability in LLC-PK1 cell assay; format: in vitro ADME; conditions: pig

**Q.** Which results are given for `C[C@H]1COCCN1c1nc(NCc2cccnc2C(F)(F)F)c2cccnc2n1` [AWZ1066S, (S)-2-(3-methylmorpholino)-N-((2-(trifluoromethyl)pyridin-3-yl)methyl)pyrido[2,3-d]pyrimidin-4-amine]?
**A.** time-dependent inhibition [1]: does not show any time-dependent inhibition; EC50 [2]: 0.0025 ± 0.0004 µM; time from which peripheral blood microfilaremia began to decline ([3]; 7-d treatment): 6 wk post treatment; time from which amicrofilaremia was evident ([3]; 7-d treatment groups, sustained until 18 wk): 14 wk post treatment; efflux ratio [4]: 7.8; Ames test result [5]: negative; solubility [6]: 560 µg/mL (≈ 1380 µM); IC50 [7]: 37 µM; drug exposure needed for maximum reduction of Wolbachia [8]: 1 days; pKa [9]: 5.6; solubility [10]: 238 µM (≈ 96.2 µg/mL); Wolbachia load reduction compared with control untreated animals ([11]; 50 mg/kg orally twice daily 7 d): > 99%; Wolbachia load reduction compared with control untreated animals ([11]; 100 mg/kg orally twice daily 7 d): > 99%; IC50 [12]: 9.7 µM; Wolbachia reduction compared with the vehicle group [13]: 98%; bioavailability ([14]; BALB/c SCID, po): 54 to 91%; clearance ([14]; iv, 5 mg/kg, total clearance, dosed intravenously): 7.83 mL/min/kg; mice in which release of mf was completely prevented [15]: 9/10; Papp [16]: 7.4 ×10⁻⁶ cm/s
